From ChEMBL document CHEMBL1129961, “Design, synthesis, and antiviral evaluation of 2-chloro-5,6-dihalo-1-beta-D-ribofuranosylbenzimidazoles as potential agents for human cytomegalovirus infections” (J Med Chem, 1997)

Columns and labels:
HFF = assay: Visual cytotoxicity was scored on HFF cells at time of HCMV plaque enumeration; assay type: functional, cell-based; settings: Homo sapiens
Method in brief: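 Stationary HFF cells from the HCMV plaque assay, not affected by virus, inspected microscopically for cytotoxicity when plaques were counted after 7 days at 37 °C with compound at four to eight concentrations.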

Human betaherpesvirus 5 [1] = assay: Concentration required for 50% inhibition of HCMV replication was measured using a Plaque reduction assay; assay type: functional, organism-based
Method in brief: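 HFF cells in 24-well dishes infected with about 100 pfu of HCMV (Towne) per cm² cell sheet. After adsorption, compound in growth medium added to duplicate wells at four to eight concentrations. Incubated 7 days at 37 °C, then crystal violet fixing/staining and microscopic plaque counts. IC50 by linear regression of % plaque reduction against log concentration.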

Human alphaherpesvirus 1 = assay: Antiviral activity was measured by plaque assay against HSV-1 virus by ELISA method; assay type: functional, organism-based
Method in brief: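 HSV-1 (KOS strain) ELISA in BSC-1 cells, 10 000 per well in MEM(E) + 10% calf serum, seeded overnight at 37 °C. Drug in quadruplicate wells plus virus at 100 pfu/well, 3 days at 37 °C. Read-out: HRP-conjugated rabbit anti-HSV-1 antibody with TMB substrate, stopped with H2SO4, absorbance at 450 and 570 nm. IC50 from linear regression of % inhibition against log concentration.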

Human betaherpesvirus 5 [2] = assay: Concentration required for 90% inhibition of HCMV replication was measured using a yield reduction assay; assay type: functional
Method in brief: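 HFF monolayers in 96-well dishes infected with HCMV (Towne) at moi 0.5 to 1 pfu per cell. Compound serially diluted 1:3, 100 to 0.14 μM, in duplicate. 7 days at 37 °C, then one freeze-thaw cycle. Progeny titred by 1:3 serial dilution onto fresh HFF monolayers with plaque counts. IC90 by regression of % inhibition against log concentration.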

KB = assay: Inhibition of KB cell growth was determined; assay type: functional, cell-based; settings: Homo sapiens
Method in brief: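 KB cells seeded at 3000–5000 per well, overnight at 37 °C. Compound added in quadruplicate at six to eight concentrations, 48 h at 37 °C in CO2 (two population doublings). Ethanol fixation, 0.1% crystal violet staining, acidified-ethanol elution, absorbance at 570 nm. IC50 by linear regression against log concentration.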

Compound `Nc1cc2[nH]c(Cl)nc2cc1I` has an IC50 (HFF) greater than 100 µM, an IC50 (Human betaherpesvirus 5 [1]) greater than 100 µM and an IC50 (Human alphaherpesvirus 1) greater than 100 µM.

Compound `O=[N+]([O-])c1cc2[nH]c(Cl)nc2cc1I` has an IC50 (HFF) of 10 µM, an IC50 (Human betaherpesvirus 5 [1]) of 2.8 µM and an IC50 (Human alphaherpesvirus 1) of 25 µM. For the same compound, the IC90 (Human betaherpesvirus 5 [2]) was 7 µM.

`Nc1cc2[nH]c(Cl)nc2cc1[N+](=O)[O-]` gave an IC50 (HFF) greater than 100 µM, an IC50 (Human betaherpesvirus 5 [1]) greater than 100 µM and an IC50 (Human alphaherpesvirus 1) of 90 µM.

Compound `Fc1cc2nc(Cl)[nH]c2cc1F` has an IC50 (HFF) greater than 100 µM, an IC50 (Human betaherpesvirus 5 [1]) greater than 100 µM and an IC50 (KB) greater than 100 µM.

Work on `Clc1nc2cc(I)c(I)cc2[nH]1` yielded an IC50 (HFF) of 32 µM and an IC50 (Human betaherpesvirus 5 [1]) of 20 µM.

Work on `Clc1nc2cc(Br)c(Br)cc2[nH]1` yielded an IC50 (HFF) of 32 µM, an IC50 (Human betaherpesvirus 5 [1]) of 8.5 µM and an IC50 (Human alphaherpesvirus 1) of 65 µM. For the same compound, the IC50 (KB) was 35 µM.

`OC[C@H]1O[C@@H](n2c(Cl)nc3cc(Cl)c(Cl)cc32)[C@H](O)[C@@H]1O` showed an IC90 (Human betaherpesvirus 5 [2]) of 1.4 µM.

`OC[C@H]1OC(n2c(Cl)nc3cc(I)c(I)cc32)[C@H](O)[C@@H]1O` (some centres not stated) showed an IC50 (HFF) of 13 µM, an IC50 (Human betaherpesvirus 5 [1]) of 2.5 µM and an IC50 (Human alphaherpesvirus 1) of 57 µM. It also gave an IC50 (KB) of 27 µM and an IC90 (Human betaherpesvirus 5 [2]) of 2.2 µM.

With `Cc1cc2nc(Cl)n(C3O[C@H](CO)[C@@H](O)[C@H]3O)c2cc1C` (some centres not stated) the IC50 (HFF) was greater than 100 µM, the IC50 (Human betaherpesvirus 5 [1]) was greater than 100 µM and the IC50 (Human alphaherpesvirus 1) was greater than 100 µM. For the same compound, the IC50 (KB) was greater than 100 µM.

Work on `OC[C@H]1OC(n2c(Cl)nc3cc(F)c(F)cc32)[C@H](O)[C@@H]1O` (some centres not stated) yielded an IC50 (HFF) greater than 100 µM, an IC50 (Human betaherpesvirus 5 [1]) greater than 100 µM and an IC50 (Human alphaherpesvirus 1) greater than 100 µM. It also gave an IC50 (KB) greater than 100 µM and an IC90 (Human betaherpesvirus 5 [2]) of 75 µM.

`OC[C@H]1OC(n2c(Cl)nc3cc(Br)c(Br)cc32)[C@H](O)[C@@H]1O` (some centres not stated) showed an IC50 (HFF) of 44 µM, an IC50 (Human betaherpesvirus 5 [1]) of 3.8 µM and an IC50 (Human alphaherpesvirus 1) greater than 100 µM. It also gave an IC50 (KB) of 88 µM and an IC90 (Human betaherpesvirus 5 [2]) of 1.3 µM.

`OC[C@H]1OC(n2c(Cl)nc3ccccc32)[C@H](O)[C@@H]1O` (some centres not stated) was tested, and the IC50 (HFF) was greater than 100 µM, the IC50 (Human betaherpesvirus 5 [1]) was greater than 100 µM and the IC50 (KB) was greater than 100 µM. The IC90 (Human betaherpesvirus 5 [2]) was greater than 100 µM.

For `O=C(O)P(=O)(O)O` [FOSCARNET], the IC50 (HFF) was greater than 100 µM.

With `Nc1nc2c(ncn2COC(CO)CO)c(=O)[nH]1` [GANCICLOVIR] the IC50 (HFF) was greater than 100 µM, the IC50 (KB) was greater than 100 µM and the IC90 (Human betaherpesvirus 5 [2]) was 1.6 µM.
